Assay results: ChEMBL document CHEMBL3580565, “Synthesis and Biological Evaluation of Cyclopentaquinoline Derivatives as Nonsteroidal Glucocorticoid Receptor Antagonists” (J Med Chem, 2015)
pIC50, pKi: −log10 of the molar value.

Assays:
Rattus norvegicus [1] = assay: Antidepressant-like activity in Wistar rat assessed as immobility time at 100 mg/kg, po administered at 1, 5, 23.5 hrs prior to testing measured for 5 mins by forced swimming test (reference value: 211.3 to 232.2 secs); assay type: functional
[2] = Cmax in Sprague-Dawley rat at 1 mg/kg, iv by LC/MS/MS analysis; assay type: ADME, organism-based; set-up: dose 1 mg/kg, route intravenous; conditions: in vivo
Method in brief: (§1)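 Single intravenous dose to male Sprague–Dawley rats (n = 4). Jugular vein blood drawn at 0.05, 0.25, 0.5, 1, 2, 4, 8 and 24 h, heparin anticoagulant, plasma separated by centrifugation. Plasma drug level measured by LC/MS/MS.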

Estrogen receptor beta = Estrogen receptor beta (Homo sapiens, UniProt Q92731); assay: Displacement of fluormone ES2 from human recombinant estrogen receptor-beta expressed in insect Hi5 cells after 120 mins by fluorescence polarization assay; set-up: species or system BTI-TN-5B1-4
Method in brief: (§2)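 Assay run at Cerep. Fluorescence polarization with Fluormone ES2 tracer, using recombinant human ERα expressed in Sf9 cells and ERβ expressed in Hi5 cells.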

Estrogen receptor = Estrogen receptor (Homo sapiens, UniProt P03372); assay: Displacement of fluormone ES2 from human recombinant estrogen receptor-alpha expressed in insect Sf9 cells after 120 mins by fluorescence polarization assay; method in brief: as §2
[3] = AUC (0 to t) in Sprague-Dawley rat at 1 mg/kg, iv by LC/MS/MS analysis; assay type: ADME, organism-based; conditions: in vivo; method in brief: as §1
Rattus norvegicus [4] = assay: Antidepressant-like activity in Wistar rat assessed as immobility time at 30 mg/kg, po administered at 1, 5, 23.5 hrs prior to testing measured for 5 mins by forced swimming test (reference value: 211.3 to 232.2 secs); assay type: functional
[5] = biological target: T1, Mineralocorticoid receptor (Homo sapiens, UniProt P08235); assay: Displacement of [3H]-aldosterone from cytosolic fraction of human recombinant mineralocorticoid receptor by scintillation counting analysis
T1 sequence (P08235 whole entry): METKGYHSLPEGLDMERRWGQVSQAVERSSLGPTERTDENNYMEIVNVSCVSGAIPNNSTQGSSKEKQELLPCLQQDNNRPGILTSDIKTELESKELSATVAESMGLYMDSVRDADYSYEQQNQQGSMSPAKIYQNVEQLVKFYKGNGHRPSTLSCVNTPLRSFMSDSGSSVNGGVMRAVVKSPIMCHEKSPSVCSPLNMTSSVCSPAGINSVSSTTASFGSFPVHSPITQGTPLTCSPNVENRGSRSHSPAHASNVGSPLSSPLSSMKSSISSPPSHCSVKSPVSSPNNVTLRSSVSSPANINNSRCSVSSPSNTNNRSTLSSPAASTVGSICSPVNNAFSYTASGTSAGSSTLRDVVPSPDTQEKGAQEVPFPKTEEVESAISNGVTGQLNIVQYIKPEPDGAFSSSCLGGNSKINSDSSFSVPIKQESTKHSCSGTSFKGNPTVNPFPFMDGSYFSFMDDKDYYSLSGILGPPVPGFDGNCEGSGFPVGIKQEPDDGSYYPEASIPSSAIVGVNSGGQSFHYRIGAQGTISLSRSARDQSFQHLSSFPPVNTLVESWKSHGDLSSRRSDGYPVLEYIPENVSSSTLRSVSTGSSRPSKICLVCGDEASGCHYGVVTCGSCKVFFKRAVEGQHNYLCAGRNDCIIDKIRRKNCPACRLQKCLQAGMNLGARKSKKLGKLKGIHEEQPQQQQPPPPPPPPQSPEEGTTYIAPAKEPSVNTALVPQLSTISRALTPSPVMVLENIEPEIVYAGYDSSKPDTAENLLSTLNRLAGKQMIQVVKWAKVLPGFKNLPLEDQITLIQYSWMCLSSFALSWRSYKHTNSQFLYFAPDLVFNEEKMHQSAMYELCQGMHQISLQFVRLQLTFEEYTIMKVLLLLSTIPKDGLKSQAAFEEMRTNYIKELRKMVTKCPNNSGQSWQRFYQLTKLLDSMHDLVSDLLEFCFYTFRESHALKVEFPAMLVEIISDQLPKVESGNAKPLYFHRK

Glucocorticoid receptor = biological target: T2, Glucocorticoid receptor (Homo sapiens, UniProt P04150); assay: Antagonist activity at human glucocorticoid receptor transfected in CHOK1 cells assessed as inhibition of dexamethasone-induced receptor transcriptional activity after 6 hrs by luciferase reporter gene assay; assay type: cell-based, CHO-K1
T2 sequence (P04150 whole entry): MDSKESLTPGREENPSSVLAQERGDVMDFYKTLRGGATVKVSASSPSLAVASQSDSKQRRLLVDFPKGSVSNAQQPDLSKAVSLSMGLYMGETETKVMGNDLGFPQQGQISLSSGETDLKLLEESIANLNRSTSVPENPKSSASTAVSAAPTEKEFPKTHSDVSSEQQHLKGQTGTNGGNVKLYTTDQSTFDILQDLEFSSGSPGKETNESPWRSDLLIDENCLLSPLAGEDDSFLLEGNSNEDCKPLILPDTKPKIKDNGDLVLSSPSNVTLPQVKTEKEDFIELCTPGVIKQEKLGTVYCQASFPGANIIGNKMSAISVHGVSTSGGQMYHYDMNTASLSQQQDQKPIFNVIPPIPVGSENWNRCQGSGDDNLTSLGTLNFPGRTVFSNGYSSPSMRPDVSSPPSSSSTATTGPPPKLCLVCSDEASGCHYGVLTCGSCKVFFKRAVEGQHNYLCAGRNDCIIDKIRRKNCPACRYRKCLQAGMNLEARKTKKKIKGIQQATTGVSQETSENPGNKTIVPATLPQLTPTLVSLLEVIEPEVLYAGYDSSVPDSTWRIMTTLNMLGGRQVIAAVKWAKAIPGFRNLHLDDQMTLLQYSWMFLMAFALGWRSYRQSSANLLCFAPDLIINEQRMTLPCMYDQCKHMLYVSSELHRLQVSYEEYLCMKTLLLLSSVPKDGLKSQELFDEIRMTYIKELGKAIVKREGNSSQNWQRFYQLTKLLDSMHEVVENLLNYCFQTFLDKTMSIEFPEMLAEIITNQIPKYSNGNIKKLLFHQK

Rattus norvegicus [6] = assay: Antidepressant-like activity in Wistar rat assessed as decrease in immobility time at 100 mg/kg, po administered at 1, 5, 23.5 hrs prior to testing measured for 5 mins by forced swimming test relative to vehicle-treated control; assay type: functional; set-up: scale not given: the % may be the effect or the level left
Rattus norvegicus [7] = assay: Antidepressant-like activity in Wistar rat assessed as immobility time at 10 mg/kg, po administered at 1, 5, 23.5 hrs prior to testing measured for 5 mins by forced swimming test (reference value: 211.3 to 232.2 secs); assay type: functional
[8] = AUC (0 to t) in Sprague-Dawley rat at 10 mg/kg, po by LC/MS/MS analysis; assay type: ADME, organism-based; conditions: in vivo
Method in brief: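 Male Sprague–Dawley rats dosed orally (n = 4). Jugular vein blood sampled at 0.25, 0.5, 1, 2, 4, 6 and 24 h into heparin, plasma obtained by centrifugation. Concentrations determined by LC/MS/MS.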

[9] = AUC (0 to infinity) in Sprague-Dawley rat at 1 mg/kg, iv by LC/MS/MS analysis; assay type: ADME, organism-based; set-up: dose 1 mg/kg, route intravenous, time infinity; conditions: in vivo; method in brief: as §1
Rattus norvegicus [10] = assay: Antidepressant-like activity in Wistar rat assessed as decrease in immobility time at 30 mg/kg, po administered at 1, 5, 23.5 hrs prior to testing measured for 5 mins by forced swimming test relative to vehicle-treated control; assay type: functional; set-up: scale not given: the % may be the effect or the level left

Estrogen receptor, sequence (P03372 whole entry, looked up): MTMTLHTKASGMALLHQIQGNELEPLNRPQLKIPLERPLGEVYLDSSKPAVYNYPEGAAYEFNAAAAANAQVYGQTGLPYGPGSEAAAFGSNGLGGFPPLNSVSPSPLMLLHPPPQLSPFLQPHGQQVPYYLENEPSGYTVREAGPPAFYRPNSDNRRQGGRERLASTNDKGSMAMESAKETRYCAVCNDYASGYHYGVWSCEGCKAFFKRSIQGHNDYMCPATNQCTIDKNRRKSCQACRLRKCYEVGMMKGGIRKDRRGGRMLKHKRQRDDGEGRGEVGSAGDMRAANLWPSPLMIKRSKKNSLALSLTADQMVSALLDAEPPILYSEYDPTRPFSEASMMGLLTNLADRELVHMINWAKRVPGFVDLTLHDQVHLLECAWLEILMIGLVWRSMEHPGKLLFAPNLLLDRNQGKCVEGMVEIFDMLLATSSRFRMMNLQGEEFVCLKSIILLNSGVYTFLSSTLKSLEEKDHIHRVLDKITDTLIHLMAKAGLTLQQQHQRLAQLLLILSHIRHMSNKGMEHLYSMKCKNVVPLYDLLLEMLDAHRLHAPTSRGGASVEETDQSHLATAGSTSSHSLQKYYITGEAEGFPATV
Estrogen receptor beta, sequence (Q92731 whole entry): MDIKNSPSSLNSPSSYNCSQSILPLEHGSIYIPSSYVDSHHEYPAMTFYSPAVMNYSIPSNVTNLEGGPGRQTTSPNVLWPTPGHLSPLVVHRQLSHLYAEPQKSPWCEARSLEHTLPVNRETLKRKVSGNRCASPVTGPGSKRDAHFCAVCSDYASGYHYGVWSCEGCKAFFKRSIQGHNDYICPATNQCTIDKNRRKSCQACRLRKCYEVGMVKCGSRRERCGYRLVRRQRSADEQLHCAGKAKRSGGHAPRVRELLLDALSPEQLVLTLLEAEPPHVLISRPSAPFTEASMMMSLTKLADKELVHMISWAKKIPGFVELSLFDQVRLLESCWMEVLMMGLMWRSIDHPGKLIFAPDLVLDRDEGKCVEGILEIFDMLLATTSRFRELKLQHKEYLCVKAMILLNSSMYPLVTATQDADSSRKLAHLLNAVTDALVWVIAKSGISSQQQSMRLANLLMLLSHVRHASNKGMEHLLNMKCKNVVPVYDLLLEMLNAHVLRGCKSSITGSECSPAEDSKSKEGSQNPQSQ

Cmax [2]: 633 ng/mL | pKi (Estrogen receptor beta): < 5.64 | pKi (Estrogen receptor): < 5.64 | AUC(0-t) [3]: 410 ng·h/mL | pKi [5]: < 5.52 | pIC50 (Glucocorticoid receptor): 7.52 | AUC(0-t) [8]: 2420 ng·h/mL | AUC(0-inf) [9]: 460 ng·h/mL
Compound: Cc1noc(C)c1-c1cc2c(c3c1CCC3)NC(C)(C)C(=O)C2(C)C
Time (Rattus norvegicus [1]): 187.3 s | Time (Rattus norvegicus [4]): 170.7 s | Activity (Rattus norvegicus [6]): 80.7% | Time (Rattus norvegicus [7]): 206.8 s | Activity (Rattus norvegicus [10]): 75.9%
